Results taken from ChEMBL document CHEMBL2203081 (Bioorg Med Chem Lett, 2012).
The source made the active and inactive calls. The rule behind the calls is not given here.

Key:
[1] = molecular target: Microtubule-associated serine/threonine-protein kinase 1 (Homo sapiens) (UniProt Q9Y2H9); test: Inhibition of MAST1 assessed as residual activity at 10 uM relative to control
[2] = molecular target: Ribosomal protein S6 kinase alpha-6 (Homo sapiens) (UniProt Q9UK32); test: Inhibition of RSK4 N-terminal domain 1 assessed as residual activity at 10 uM relative to control
[3] = molecular target: SRSF protein kinase 1 (Homo sapiens) (UniProt Q96SB4); test: Inhibition of SRPK1 assessed as residual activity at 10 uM relative to control
[4] = molecular target: Serine/threonine-protein kinase DCLK2 (Homo sapiens) (UniProt Q8N568); test: Inhibition of DCAMKL2 assessed as residual activity at 10 uM relative to control
How it was run: (§1)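 Competition kinase-binding assay (KINOMEscan) across a non-redundant panel of 329 kinases beyond the radiometric panel; residual binding expressed relative to control.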

[5] = molecular target: Serine/threonine-protein kinase 24 (Homo sapiens) (UniProt Q9Y6E0); test: Inhibition of MST3 assessed as residual activity at 1 uM
[6] = molecular target: Mitogen-activated protein kinase 11 (Homo sapiens) (UniProt Q15759); test: Inhibition of p38-beta assessed as residual activity at 10 uM relative to control
[7] = molecular target: Mitogen-activated protein kinase kinase kinase 10 (Homo sapiens) (UniProt Q02779); test: Inhibition of MLK2 assessed as residual activity at 10 uM relative to control
[8] = molecular target: T1, Serine/threonine-protein kinase STK11 (Homo sapiens) (UniProt Q15831); test: Inhibition of LKB1 assessed as residual activity at 1 uM
T1 sequence (whole entry): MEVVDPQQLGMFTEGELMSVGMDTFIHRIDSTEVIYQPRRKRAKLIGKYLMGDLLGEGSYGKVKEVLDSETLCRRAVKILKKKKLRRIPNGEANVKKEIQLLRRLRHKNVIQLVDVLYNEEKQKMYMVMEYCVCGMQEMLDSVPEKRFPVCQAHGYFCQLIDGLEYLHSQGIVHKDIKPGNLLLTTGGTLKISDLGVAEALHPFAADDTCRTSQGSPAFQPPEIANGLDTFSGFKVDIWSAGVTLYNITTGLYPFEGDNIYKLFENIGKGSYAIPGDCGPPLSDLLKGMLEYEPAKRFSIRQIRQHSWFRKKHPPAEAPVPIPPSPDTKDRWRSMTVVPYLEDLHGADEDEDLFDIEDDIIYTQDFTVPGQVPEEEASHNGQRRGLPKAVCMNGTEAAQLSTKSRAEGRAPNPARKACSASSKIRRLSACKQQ

[9] = system: Receptor-type tyrosine-protein kinase FLT3 (Homo sapiens), P36888 [N841I]; test: Inhibition of FLT3 N841I mutant assessed as residual activity at 10 uM relative to control
[10] = molecular target: Inhibitor of nuclear factor kappa-B kinase subunit epsilon (Homo sapiens) (UniProt Q14164); test: Inhibition of IKKe assessed as residual activity at 1 uM
[11] = Inhibition of FLT3 ITD mutant assessed as residual activity at 10 uM relative to control
[12] = molecular target: Aurora kinase C (Homo sapiens) (UniProt Q9UQB9); test: Inhibition of AURKC assessed as residual activity at 10 uM relative to control
[13] = molecular target: T2, NUAK family SNF1-like kinase 1 (Homo sapiens) (UniProt O60285); test: Inhibition of NUAK1 assessed as residual activity at 10 uM
T2 sequence (whole entry): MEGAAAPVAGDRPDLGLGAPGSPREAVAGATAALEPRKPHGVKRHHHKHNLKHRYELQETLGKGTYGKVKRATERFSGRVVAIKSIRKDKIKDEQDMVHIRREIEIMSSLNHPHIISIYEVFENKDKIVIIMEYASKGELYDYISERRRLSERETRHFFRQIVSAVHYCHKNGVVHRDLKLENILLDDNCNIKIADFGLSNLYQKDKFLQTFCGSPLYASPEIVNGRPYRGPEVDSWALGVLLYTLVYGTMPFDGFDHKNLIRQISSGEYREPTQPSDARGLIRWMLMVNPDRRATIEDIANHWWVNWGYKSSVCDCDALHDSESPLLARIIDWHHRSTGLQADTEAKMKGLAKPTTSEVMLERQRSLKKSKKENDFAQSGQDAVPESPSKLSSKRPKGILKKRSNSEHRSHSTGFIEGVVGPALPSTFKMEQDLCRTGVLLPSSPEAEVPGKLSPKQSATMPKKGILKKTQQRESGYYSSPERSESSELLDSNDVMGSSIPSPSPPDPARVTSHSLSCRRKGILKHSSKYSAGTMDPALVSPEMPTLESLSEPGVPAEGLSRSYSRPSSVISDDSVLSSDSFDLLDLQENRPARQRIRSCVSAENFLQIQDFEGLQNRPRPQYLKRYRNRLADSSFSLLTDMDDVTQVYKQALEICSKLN

[14] = molecular target: Serine/threonine-protein kinase 33 (Homo sapiens) (UniProt Q9BYT3); test: Inhibition of STK33 assessed as residual activity at 10 uM
[15] = molecular target: Tyrosine-protein kinase Yes (Homo sapiens) (UniProt P07947); test: Inhibition of YES1 assessed as residual activity at 1 uM
[16] = molecular target: Mitogen-activated protein kinase 14 (Homo sapiens) (UniProt Q16539); test: Inhibition of p38a MAPK assessed as residual activity at 10 uM
[17] = molecular target: Serine/threonine-protein kinase SIK2 (Homo sapiens) (UniProt Q9H0K1); test: Inhibition of SIK2 assessed as residual activity at 10 uM relative to control
[18] = molecular target: T1, Serine/threonine-protein kinase STK11 (Homo sapiens); test: Inhibition of LKB1 assessed as residual activity at 10 uM relative to control
[19] = molecular target: Leucine-rich repeat serine/threonine-protein kinase 2 (Homo sapiens) (UniProt Q5S007); details: HEK293, 0.3 to 1 uM
[20] = molecular target: Tyrosine-protein kinase Fer (Homo sapiens) (UniProt P16591); test: Inhibition of FER assessed as residual activity at 10 uM relative to control
[21] = molecular target: Ephrin type-A receptor 3 (Homo sapiens) (UniProt P29320); test: Inhibition of EPHA3 assessed as residual activity at 10 uM relative to control; how it was run: as §1
[22] = molecular target: Receptor-interacting serine/threonine-protein kinase 2 (Homo sapiens) (UniProt O43353); test: Inhibition of RIPK2 assessed as residual activity at 1 uM
[23] = molecular target: Cyclin-dependent kinase 2/cyclin A (Homo sapiens) (UniProt P24941+P20248+P78396); test: Inhibition of CDK2-Cyclin A assessed as residual activity at 1 uM; type: protein-complex assay
[24] = molecular target: Leucine-rich repeat serine/threonine-protein kinase 2 (Mus musculus) (UniProt Q5S006); test: Inhibition of LRRK2 in Swiss mouse 3T3 cells assessed as inhibition of Ser910 autophosphorylation after 90 mins by immunoblot method; type: cell-based; details: NIH3T3
[25] = molecular target: Ephrin type-B receptor 6 (Homo sapiens) (UniProt O15197); test: Inhibition of EPHB6 assessed as residual activity at 10 uM relative to control; how it was run: as §1
[26] = Inhibition of AMPK assessed as residual activity at 10 uM

Tyrosine-protein kinase Fer (Homo sapiens), sequence (P16591 whole entry, looked up): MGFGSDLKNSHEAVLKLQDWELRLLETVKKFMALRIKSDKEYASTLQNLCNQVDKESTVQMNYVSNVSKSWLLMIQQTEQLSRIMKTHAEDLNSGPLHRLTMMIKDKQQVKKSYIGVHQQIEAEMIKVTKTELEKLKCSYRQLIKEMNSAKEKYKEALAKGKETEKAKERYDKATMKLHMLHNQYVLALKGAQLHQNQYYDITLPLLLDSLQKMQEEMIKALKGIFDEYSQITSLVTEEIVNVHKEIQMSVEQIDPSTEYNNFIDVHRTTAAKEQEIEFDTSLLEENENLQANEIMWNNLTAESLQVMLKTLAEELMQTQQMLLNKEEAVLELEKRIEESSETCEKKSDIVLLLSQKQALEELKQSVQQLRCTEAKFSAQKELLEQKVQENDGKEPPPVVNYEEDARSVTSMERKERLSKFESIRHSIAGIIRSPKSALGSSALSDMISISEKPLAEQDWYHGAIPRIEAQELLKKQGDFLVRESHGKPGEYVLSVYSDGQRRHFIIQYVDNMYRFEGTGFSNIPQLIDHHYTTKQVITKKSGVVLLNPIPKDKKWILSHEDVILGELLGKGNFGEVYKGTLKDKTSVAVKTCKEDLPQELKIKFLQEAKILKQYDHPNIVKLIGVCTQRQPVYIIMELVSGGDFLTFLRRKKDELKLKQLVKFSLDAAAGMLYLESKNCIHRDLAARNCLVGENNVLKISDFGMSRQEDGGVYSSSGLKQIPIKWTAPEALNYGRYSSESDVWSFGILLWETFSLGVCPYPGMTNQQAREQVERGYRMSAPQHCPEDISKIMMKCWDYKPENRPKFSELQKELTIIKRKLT
Leucine-rich repeat serine/threonine-protein kinase 2 (Mus musculus), sequence (Q5S006 whole entry): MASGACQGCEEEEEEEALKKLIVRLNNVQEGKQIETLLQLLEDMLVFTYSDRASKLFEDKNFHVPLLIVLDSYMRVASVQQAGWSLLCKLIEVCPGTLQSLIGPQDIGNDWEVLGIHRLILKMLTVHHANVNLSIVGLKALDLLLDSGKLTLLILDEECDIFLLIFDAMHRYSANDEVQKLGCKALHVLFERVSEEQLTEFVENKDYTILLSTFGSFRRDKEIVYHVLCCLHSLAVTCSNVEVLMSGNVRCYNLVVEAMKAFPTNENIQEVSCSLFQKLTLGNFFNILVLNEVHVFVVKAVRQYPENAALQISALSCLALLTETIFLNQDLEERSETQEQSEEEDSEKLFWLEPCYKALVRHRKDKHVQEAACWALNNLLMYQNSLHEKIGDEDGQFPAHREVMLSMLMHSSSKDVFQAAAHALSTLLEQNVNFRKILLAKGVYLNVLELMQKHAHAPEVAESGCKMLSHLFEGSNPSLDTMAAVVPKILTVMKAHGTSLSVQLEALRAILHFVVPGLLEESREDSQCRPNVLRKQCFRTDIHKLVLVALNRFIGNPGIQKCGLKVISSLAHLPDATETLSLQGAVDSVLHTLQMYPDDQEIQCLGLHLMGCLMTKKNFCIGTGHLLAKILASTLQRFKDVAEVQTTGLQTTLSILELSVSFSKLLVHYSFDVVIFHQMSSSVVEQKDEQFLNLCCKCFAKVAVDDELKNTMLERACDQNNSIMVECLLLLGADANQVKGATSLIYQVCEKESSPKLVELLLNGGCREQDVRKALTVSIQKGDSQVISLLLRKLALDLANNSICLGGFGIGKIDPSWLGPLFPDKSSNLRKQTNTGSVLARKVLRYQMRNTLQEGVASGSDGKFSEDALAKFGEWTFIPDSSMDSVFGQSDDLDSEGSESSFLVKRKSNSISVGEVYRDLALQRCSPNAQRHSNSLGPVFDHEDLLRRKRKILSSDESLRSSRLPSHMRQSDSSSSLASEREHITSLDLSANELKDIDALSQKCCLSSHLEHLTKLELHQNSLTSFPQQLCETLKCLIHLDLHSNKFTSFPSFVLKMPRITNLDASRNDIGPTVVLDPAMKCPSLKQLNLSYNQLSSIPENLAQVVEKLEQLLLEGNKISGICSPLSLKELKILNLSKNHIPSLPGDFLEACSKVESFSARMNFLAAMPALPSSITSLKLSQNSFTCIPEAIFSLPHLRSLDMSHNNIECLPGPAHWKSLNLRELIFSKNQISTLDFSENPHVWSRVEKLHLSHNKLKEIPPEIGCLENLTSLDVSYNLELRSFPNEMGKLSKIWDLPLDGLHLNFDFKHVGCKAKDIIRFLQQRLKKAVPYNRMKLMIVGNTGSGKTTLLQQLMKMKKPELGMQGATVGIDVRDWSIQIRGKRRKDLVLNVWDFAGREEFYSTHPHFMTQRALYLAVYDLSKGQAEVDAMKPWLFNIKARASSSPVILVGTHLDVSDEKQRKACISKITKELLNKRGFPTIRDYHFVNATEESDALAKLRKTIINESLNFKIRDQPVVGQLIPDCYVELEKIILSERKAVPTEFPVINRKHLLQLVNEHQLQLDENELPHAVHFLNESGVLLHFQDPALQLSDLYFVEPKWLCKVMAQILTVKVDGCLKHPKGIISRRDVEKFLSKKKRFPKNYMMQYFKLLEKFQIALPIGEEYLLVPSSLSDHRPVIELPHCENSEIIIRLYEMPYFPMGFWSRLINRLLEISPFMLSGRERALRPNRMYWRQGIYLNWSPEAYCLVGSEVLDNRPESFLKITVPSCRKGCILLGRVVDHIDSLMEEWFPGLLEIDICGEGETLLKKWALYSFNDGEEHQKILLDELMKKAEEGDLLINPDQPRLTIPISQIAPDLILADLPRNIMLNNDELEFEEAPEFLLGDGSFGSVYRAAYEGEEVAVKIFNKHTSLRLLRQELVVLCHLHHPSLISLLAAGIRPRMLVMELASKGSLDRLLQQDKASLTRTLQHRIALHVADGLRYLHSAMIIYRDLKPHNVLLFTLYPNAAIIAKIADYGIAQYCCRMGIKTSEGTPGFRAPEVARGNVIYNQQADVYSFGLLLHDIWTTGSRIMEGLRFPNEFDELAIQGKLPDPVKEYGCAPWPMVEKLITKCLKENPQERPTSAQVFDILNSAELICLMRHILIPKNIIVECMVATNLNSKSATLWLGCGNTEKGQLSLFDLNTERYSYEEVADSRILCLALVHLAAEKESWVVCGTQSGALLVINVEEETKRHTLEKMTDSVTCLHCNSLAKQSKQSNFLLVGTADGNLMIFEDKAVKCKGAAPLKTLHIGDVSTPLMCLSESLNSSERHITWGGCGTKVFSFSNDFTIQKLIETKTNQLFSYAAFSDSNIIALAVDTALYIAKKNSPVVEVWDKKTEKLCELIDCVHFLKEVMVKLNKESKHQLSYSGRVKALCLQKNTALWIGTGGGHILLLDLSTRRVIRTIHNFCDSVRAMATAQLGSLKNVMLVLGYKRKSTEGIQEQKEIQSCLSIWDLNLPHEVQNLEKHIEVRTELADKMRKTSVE
Mitogen-activated protein kinase 11 (Homo sapiens), sequence (Q15759 whole entry): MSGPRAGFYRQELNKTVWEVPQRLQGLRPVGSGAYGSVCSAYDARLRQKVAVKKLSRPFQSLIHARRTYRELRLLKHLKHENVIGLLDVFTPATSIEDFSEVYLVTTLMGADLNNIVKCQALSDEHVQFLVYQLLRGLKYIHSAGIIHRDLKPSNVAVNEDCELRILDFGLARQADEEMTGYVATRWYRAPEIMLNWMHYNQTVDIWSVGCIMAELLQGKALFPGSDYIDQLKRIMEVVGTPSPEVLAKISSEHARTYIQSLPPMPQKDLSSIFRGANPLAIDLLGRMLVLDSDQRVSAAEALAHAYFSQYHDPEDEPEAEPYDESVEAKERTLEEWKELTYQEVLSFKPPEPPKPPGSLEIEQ
Mitogen-activated protein kinase kinase kinase 10 (Homo sapiens), sequence (Q02779 whole entry, looked up): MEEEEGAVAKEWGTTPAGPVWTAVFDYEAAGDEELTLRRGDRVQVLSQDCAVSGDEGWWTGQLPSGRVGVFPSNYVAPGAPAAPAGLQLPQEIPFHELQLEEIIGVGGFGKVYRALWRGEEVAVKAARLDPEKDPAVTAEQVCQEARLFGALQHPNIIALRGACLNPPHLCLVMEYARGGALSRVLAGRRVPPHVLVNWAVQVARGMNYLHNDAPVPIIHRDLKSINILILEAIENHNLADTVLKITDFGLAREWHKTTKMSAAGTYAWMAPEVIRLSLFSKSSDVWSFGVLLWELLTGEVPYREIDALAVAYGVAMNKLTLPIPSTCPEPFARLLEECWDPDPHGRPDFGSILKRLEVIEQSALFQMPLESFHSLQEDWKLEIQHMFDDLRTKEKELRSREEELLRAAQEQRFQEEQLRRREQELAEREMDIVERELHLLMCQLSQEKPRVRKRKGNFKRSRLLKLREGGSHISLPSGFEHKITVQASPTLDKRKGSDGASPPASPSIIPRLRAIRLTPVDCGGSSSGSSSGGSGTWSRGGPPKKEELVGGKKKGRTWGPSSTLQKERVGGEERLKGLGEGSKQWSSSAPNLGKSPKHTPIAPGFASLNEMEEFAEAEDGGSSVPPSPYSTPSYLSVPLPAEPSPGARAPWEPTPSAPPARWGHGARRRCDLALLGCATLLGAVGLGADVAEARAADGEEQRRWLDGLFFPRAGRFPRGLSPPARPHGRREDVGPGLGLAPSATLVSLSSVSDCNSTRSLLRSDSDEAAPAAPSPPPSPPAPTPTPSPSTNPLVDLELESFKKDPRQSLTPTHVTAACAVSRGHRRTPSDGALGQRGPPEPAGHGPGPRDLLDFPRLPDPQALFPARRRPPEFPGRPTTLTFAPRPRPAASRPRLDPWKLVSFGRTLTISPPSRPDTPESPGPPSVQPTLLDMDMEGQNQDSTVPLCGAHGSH
Mitogen-activated protein kinase 14 (Homo sapiens), sequence (Q16539 whole entry): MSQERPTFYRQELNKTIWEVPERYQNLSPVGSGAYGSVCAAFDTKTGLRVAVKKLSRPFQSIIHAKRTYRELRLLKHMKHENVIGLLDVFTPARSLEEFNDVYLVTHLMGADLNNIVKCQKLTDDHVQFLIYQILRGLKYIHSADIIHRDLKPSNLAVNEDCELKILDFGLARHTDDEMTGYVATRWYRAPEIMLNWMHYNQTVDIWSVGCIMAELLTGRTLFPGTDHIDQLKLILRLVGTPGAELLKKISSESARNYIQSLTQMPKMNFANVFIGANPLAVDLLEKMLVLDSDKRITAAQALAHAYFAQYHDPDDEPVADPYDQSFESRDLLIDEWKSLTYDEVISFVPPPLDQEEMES

O=C(Nc1cccnc1)c1cc(-c2ccnc(F)c2)ccc1OCc1ccccc1
Activity [1]: 35% | Activity [2]: 71% | Activity [3]: 79% | Activity [4]: 48% | Activity [5]: 101% | Activity [6]: 74% | Activity [7]: 77% | Activity [8]: 97% | Activity [9]: 30% | Activity [10]: 106% | Activity [11]: 16% | Activity [12]: 75% | Activity [13]: 58% | Activity [14]: 56% | Activity [15]: 120% | Activity [16]: 102% | Activity [17]: 26% | Activity [18]: 71% | inhibition [19]: Active | Activity [20]: 67% | Activity [21]: 61% | Activity [22]: 59% | Activity [23]: 113% | inhibition [24]: Dose-dependent effect | Activity [25]: 61% | Activity [26]: 90%
